In ChEMBL document CHEMBL4808167, “Design, Synthesis, and Evaluation of Small Molecule Gαq/11 Protein Inhibitors for the Treatment of Uveal Melanoma” (J Med Chem, 2021):
Activity calls are given as the source filed them. The calls are words filed in the database; no cut-off is given here.

Experiments:
MP41 = assay: Inhibition of cell invasion in human MP41 cells at 5 to 15 uM incubated for 48 hrs by transwell assay; type: functional, cell-based; conditions: dose 5-15 µM
How it was run: (§1)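 92.1 or MP41 cells (1 × 10⁴/well) seeded in serum-free medium in the upper transwell chamber, with 20% FBS medium below. Left overnight, then treated 48 h. Non-migrated cells swabbed off; cells on the lower side stained with crystal violet 30 min and counted by light microscopy (×40 for migration, ×100 for invasion). Mean ± SD, n = 3.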

[1] = Toxicity in nude BALB/c mouse xenografted with human MP41 cells assessed as morphological changes in lung tissue at 10 to 30 mg/kg, ip administered once daily for 21 days and measured every 3 days by HE staining based assay; type: organism-based; conditions: in vivo, 504 h, dose 10-30 mg/kg, time 21 day
How it was run: (§2)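 Nude BALB/c mice bearing serially passaged MP41 tumour slices (tertiary recipients, n = 8/group, randomized) dosed ip daily for 21 days at 10 or 30 mg/kg/d or vehicle. Body weight monitored every 3 days. Tissues collected at sacrifice, fixed in 4% paraformaldehyde 24 h, paraffin-embedded, H&E stained, viewed at ×100.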

[2] = biological target: GNAQ/GNA11 (Homo sapiens) (UniProt P50148+P29992); assay: Inhibition of Galphaq/11 (unknown origin) expressed in HEK293 cells cotransfected with AT1R assessed as inhibition of Ang-II induced calcium release at 100 uM preincubated for 30 mins followed by Ang-II addition by Fluo-4AM dye based fluorescence assay; type: cell-based
How it was run: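 HEK293 cells transfected with AT₁R, washed in HBSS with 0.1% BSA and loaded with Fluo-4 AM for 1 h at 37 °C. Washed, then pretreated with compound at 100 μM for 30 min. AngII at varying concentrations added 20 s into the fluorescence recording. Mean ± SD, n = 3.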

[3] = Tmax in ICR mouse at 10 mg/kg, iv measured upto 24 hrs by LC-MS/MS analysis; type: ADME, organism-based; conditions: in vivo
How it was run: (§3)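 Single-dose PK in male ICR mice (n = 6): 10 mg/kg iv or 30 mg/kg po, vehicle 5% DMSO/95% saline. Blood (30 μL) by catheter at 0, 5, 15, 30 min and 1, 2, 4, 6, 8, 24 h; plasma by centrifugation, stored −80 °C, measured by LC–MS/MS. Parameters from noncompartmental analysis, mean SD.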

[4] = Volume of distribution at steady state in ICR mouse at 10 mg/kg, iv measured upto 24 hrs by LC-MS/MS analysis; type: ADME, organism-based; conditions: in vivo, read-out: Vdss; how it was run: as §3
[5] = Oral bioavailability in ICR mouse at 30 mg/kg measured upto 24 hrs by LC-MS/MS analysis; type: ADME, organism-based; conditions: in vivo; how it was run: as §3
921 [6] = assay: Antiproliferative activity against GNAQ knock down human 92.1 cells assessed as inhibition of cell growth at 10 to 15 uM after 72 hrs by CKK8 assay; type: functional; conditions: dose 10-15 µM
[7] = Induction of apoptosis in human MP41 cells assessed as necrotic cells at 15 uM after 48 hrs by Annexin-V-FITC/propidium iodide staining based flow cytometry (reference value: 0.11%); type: functional
[8] = MRT(0 to t) in ICR mouse at 30 mg/kg, po measured upto 24 hrs by LC-MS/MS analysis; type: ADME, organism-based; conditions: in vivo; how it was run: as §3
[9] = AUC(0 to t) in ICR mouse at 30 mg/kg, po measured upto 24 hrs by LC-MS/MS analysis; type: ADME, organism-based; set-up: route oral, dose 30 mg/kg, time <=24; conditions: in vivo
How it was run: (§4)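 Single dose in male ICR mice, 10 mg/kg iv or 30 mg/kg po, dissolved in 5% DMSO/95% saline. Blood drawn by catheter at 0, 5, 15, 30 min and 1, 2, 4, 6, 8, 24 h. Plasma spun 6800g 6 min at 2−8 °C, stored −80 °C, quantified by LC−MS/MS. Noncompartmental parameters, mean ± SD, n = 6.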

[10] = Cmax in ICR mouse at 30 mg/kg, po measured upto 24 hrs by LC-MS/MS analysis; type: ADME, organism-based; set-up: route oral, dose 30 mg/kg, time <=24; conditions: in vivo; how it was run: as §4
GNAQ/GNA11 = biological target: T1, GNAQ/GNA11 (Homo sapiens, UniProt P50148+P29992); assay: Binding affinity to Galphaq/11 (unknown origin) expressed in HEK293 cells cotransfected with AT1R/Galphaq-RLuc8/ Ggamma2-venus/Gbeta1 assessed as inhibition of Ang-II induced-BRET signal preincubated for 1 hr followed by Ang-II addition by BRET assay; type: cell-based
T1 sequence (P50148 whole entry): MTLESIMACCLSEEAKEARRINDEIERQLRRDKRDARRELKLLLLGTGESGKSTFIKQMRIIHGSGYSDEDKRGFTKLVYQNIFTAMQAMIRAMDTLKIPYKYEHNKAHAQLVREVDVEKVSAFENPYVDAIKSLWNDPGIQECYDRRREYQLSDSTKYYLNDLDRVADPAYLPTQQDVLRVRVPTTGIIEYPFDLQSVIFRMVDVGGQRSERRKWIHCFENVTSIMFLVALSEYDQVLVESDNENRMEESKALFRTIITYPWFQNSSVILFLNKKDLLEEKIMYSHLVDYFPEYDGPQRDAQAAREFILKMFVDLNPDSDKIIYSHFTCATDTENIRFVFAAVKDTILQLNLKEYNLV
T1 sequence (P29992 whole entry): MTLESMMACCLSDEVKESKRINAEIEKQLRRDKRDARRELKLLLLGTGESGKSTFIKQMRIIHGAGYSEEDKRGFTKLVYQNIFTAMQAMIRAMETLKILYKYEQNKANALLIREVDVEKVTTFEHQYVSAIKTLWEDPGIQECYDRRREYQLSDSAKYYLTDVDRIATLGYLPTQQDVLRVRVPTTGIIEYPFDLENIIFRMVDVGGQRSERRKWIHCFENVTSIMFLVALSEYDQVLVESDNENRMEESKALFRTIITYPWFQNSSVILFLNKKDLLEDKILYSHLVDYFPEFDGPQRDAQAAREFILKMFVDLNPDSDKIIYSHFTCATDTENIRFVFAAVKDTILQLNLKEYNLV
How it was run: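 HEK293 cells transiently transfected with AT₁R, Gαq-RLuc8, Gγ2-Venus and untagged Gβ1. Replated 24 h later, washed with HBS, starved 10 min, then pretreated with compound for 1 h at 37 °C. AngII added, followed by coelenterazine. BRET ratio taken as Venus emission (520−570 nm) over RLuc8 emission (370−480 nm). Mean ± SD, n = 3.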

[11] = Toxicity in nude BALB/c mouse xenografted with human MP41 cells assessed as morphological changes in spleen tissue at 10 to 30 mg/kg, ip administered once daily for 21 days and measured every 3 days by HE staining based assay; type: organism-based; conditions: in vivo, 504 h, dose 10-30 mg/kg, time 21 day; how it was run: as §2
921 [12] = assay: Inhibition of cell migration in human 921 cells at 15 uM incubated for 48 hrs by transwell migration assay; type: functional, cell-based; how it was run: as §1
[13] = Half life in ICR mouse at 30 mg/kg, po measured upto 24 hrs by LC-MS/MS analysis; type: ADME, organism-based; conditions: in vivo; how it was run: as §4
[14] = Clearance in ICR mouse at 10 mg/kg, iv measured upto 24 hrs by LC-MS/MS analysis; type: ADME, organism-based; conditions: in vivo; how it was run: as §4
[15] = Induction of apoptosis in human 921 cells assessed as late apoptotic cells at 5 uM after 48 hrs by Annexin-V-FITC/propidium iodide staining based flow cytometry (reference value: 2.52%); type: functional

With `CC[C@@H](C)[C@H](N)C(=O)N1CCn2cc(-c3ccccc3)nc2[C@@H]1CC1CCCCC1` the inhibition (MP41) was “Active”, the Activity [1] was “Non-Toxic” and the Activity [2] was “Active”. For the same compound, the Tmax [3] was 4.8 min, the Vd [4] was 4.53 L/kg and the bioavailability [5] was 92.6%. For the same compound, the Activity 921 [6] was “inactive”, the Activity [7] was 0.09% and the MRT last at 24 h [8] was 1.88 h. The AUC(0-t) at 24 h [9] was 5940 ng·h/mL, the Cmax [10] was 2890 ng/mL and the IC50 (GNAQ/GNA11) was 55.2 µM. The Activity [11] was “Non-Toxic”, the inhibition 921 [12] was “Active” and the half-life [13] was 1.41 h. For the same compound, the clearance [14] was 77.9 mL/min/kg and the Activity [15] was 3.4%.
